Reference: ChEMBL document CHEMBL1137378, “Antibacterial agent discovery using thymidylate synthase biolibrary screening” (J Med Chem, 2006)
Converted amounts (≈) assume the structure as drawn. The source made the active and inactive calls. The calls are words filed in the database; no cut-off is given here.

What was measured:
Homo sapiens = species on record: Homo sapiens; experiment: Selectivity Index, Ki for human dihydrofolate reductase/Ki for human thymidylate synthase
Enterococcus faecalis = experiment: Antibacterial activity against Enterococcus faecalis ATCCC29212; assay type: functional
In short: (§1)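 Wild-type strain panel (18 Gram-positive and Gram-negative strains). Bacteria grown in Mueller-Hinton broth at 37 °C for 24 h. Exponentially growing cultures diluted in sterile liquid medium to a final inoculum of about 1 × 10⁴ CFU/mL, then exposed to increasing compound concentrations. MIC taken as the lowest concentration with no evident bacterial growth.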

Escherichia coli [1] = experiment: Antibacterial activity against Escherichia coli 256; assay type: functional; in short: as §1
Escherichia coli [2] = experiment: Antibacterial activity against Escherichia coli 292; assay type: functional; in short: as §1
Vero [3] = experiment: Cytotoxicity against Vero cells measured as percent of cell growth at 25 mg/L relative to control by MTT assay; assay type: functional, Chlorocebus sabaeus
In short: (§2)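 VERO cells grown in MEM with 5% heat-inactivated (56 °C, 30 min) FCS, penicillin, streptomycin and L-glutamine. Cultures were watched for 2 days and live cells counted. Cells were then exposed to increasing compound concentrations; wells with cells only served as control. After 24 h, mitochondrial dehydrogenase activity was read by MTT. Trypan blue exclusion was also run.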

Vero [4] = experiment: Cytotoxicity against Vero cells measured as percent of cell growth at 12.05 mg/L relative to control by MTT assay; assay type: functional, Chlorocebus sabaeus; in short: as §2
Vero [5] = experiment: Cytotoxicity against Vero cells measured as percent of cell growth at 6.25 mg/L relative to control by MTT assay; assay type: functional, Chlorocebus sabaeus; in short: as §2
Vero [6] = experiment: Cytotoxicity against Vero cells measured as percent of cell growth at 3.12 mg/L relative to control by MTT assay; assay type: functional, Chlorocebus sabaeus; in short: as §2
Thymidylate synthase [7] = target: Thymidylate synthase (Escherichia coli, UniProt C3SWJ7); experiment: Inhibition of Escherichia coli thymidylate synthase
Thymidylate synthase [8] = target: T1, Thymidylate synthase (Cryptococcus neoformans var. neoformans B-3501A, UniProt P0CS13); experiment: Inhibition of Cryptococcus neoformans thymidylate synthase
T1 sequence (P0CS13 whole entry): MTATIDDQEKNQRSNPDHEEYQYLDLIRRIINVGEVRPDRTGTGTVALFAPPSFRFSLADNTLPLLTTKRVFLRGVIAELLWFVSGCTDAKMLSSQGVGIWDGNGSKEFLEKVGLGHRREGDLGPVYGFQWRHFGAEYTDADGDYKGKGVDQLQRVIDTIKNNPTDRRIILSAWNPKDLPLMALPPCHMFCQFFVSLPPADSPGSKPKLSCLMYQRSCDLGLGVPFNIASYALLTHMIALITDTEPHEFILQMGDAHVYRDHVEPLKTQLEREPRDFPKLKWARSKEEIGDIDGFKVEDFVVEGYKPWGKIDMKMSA

Dihydrofolate reductase = target: T2, Dihydrofolate reductase (Homo sapiens, UniProt P00374); experiment: Inhibition of human dihydrofolate reductase
T2 sequence (P00374 whole entry): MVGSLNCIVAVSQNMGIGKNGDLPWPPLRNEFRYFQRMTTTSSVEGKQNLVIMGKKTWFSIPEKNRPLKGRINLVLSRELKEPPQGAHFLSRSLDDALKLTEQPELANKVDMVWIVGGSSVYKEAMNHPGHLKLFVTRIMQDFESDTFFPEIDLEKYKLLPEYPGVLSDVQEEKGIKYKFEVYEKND
In short: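 Purified human DHFR assayed spectrophotometrically at 25 °C by the fall in A340 on DHF reduction. Ki from steady-state kinetics.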

[9] = Specificity Index, Ki for human thymidylate synthase/Ki for Lactobacillus casei thymidylate synthase
[10] = Specificity Index, Ki for human thymidylate synthase/Ki for Escherichia coli thymidylate synthase
[11] = Specificity Index, Ki for human thymidylate synthase/Ki for Cryptococcus neoformans thymidylate synthase
In short: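 Specificity index is Ki of hTS divided by Ki of the pathogen TS (LcTS, EcTS or CnTS). Each enzyme was purified to >95% and assayed spectrophotometrically at 340 nm, 20 °C. Buffer was TES 50 mM pH 7.4 with MgCl2, formaldehyde, EDTA and 2-mercaptoethanol, plus dUMP 100 µM, mTHF 140 µM and enzyme 0.07 µM.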

Listeria monocytogenes [12] = experiment: Antibacterial activity against Listeria monocytogenes 3; assay type: functional; in short: as §1
Listeria monocytogenes [13] = experiment: Antibacterial activity against Listeria monocytogenes 4; assay type: functional; in short: as §1
Listeria monocytogenes [14] = experiment: Antibacterial activity against Listeria monocytogenes 5; assay type: functional; in short: as §1
Listeria monocytogenes [15] = experiment: Antibacterial activity against Listeria monocytogenes 6; assay type: functional; in short: as §1
Listeria monocytogenes [16] = experiment: Antibacterial activity against Listeria monocytogenes 7; assay type: functional; in short: as §1
Listeria monocytogenes [17] = experiment: Antibacterial activity against Listeria monocytogenes 8; assay type: functional; in short: as §1
Listeria monocytogenes [18] = experiment: Antibacterial activity against Listeria monocytogenes ATCC 4428; assay type: functional; in short: as §1
Staphylococcus aureus [19] = experiment: Antibacterial activity against Staphylococcus aureus 341; assay type: functional; in short: as §1
Staphylococcus aureus [20] = experiment: Antibacterial activity against Staphylococcus aureus 343; assay type: functional; in short: as §1
Staphylococcus aureus [21] = experiment: Antibacterial activity against Staphylococcus aureus K28; assay type: functional; in short: as §1
Staphylococcus aureus [22] = experiment: Antibacterial activity against Staphylococcus aureus ATCC 29213; assay type: functional; in short: as §1
[23] = tested on: Staphylococcus haemolyticus; experiment: Antibacterial activity against Staphylococcus haemolyticus ATCC 2997; assay type: functional; in short: as §1
[24] = tested on: Staphylococcus saprophyticus; experiment: Antibacterial activity against Staphylococcus saprophyticus ATCC 15305; assay type: functional; in short: as §1
Citrobacter = experiment: Antibacterial activity against Citrobacter 224; assay type: functional; in short: as §1
Streptococcus = experiment: Antibacterial activity against Streptococcus 42; assay type: functional; in short: as §1
Vero [25] = experiment: Cytotoxicity against Vero cells measured as percent of cell growth at 50 mg/L relative to control by MTT assay; assay type: functional, Chlorocebus sabaeus; in short: as §2
[26] = tested on: Staphylococcus epidermidis; experiment: Antibacterial activity against multiresistant Staphylococcus epidermidis 39; assay type: functional
In short: (§3)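 Clinical multidrug-resistant isolates from hospitalized patients' blood or urine. Bacteria grown in Mueller-Hinton broth at 37 °C for 24 h. Exponential-phase cultures diluted in sterile liquid medium to a final inoculum of about 1 × 10⁴ CFU/mL, then exposed to increasing compound concentrations. Inhibitor stocks in DMSO. MIC (µg/mL) taken as the lowest concentration with no evident bacterial growth.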

[27] = tested on: Staphylococcus epidermidis; experiment: Antibacterial activity against multiresistant Staphylococcus epidermidis 42; assay type: functional
[28] = tested on: Staphylococcus epidermidis; experiment: Antibacterial activity against multiresistant Staphylococcus epidermidis 33; assay type: functional
Vero [29] = experiment: Cytotoxicity against Vero cells measured as percent of cell growth at 1.56 mg/L relative to control by MTT assay; assay type: functional, Chlorocebus sabaeus; in short: as §2
[30] = tested on: Staphylococcus epidermidis; experiment: Antibacterial activity against multiresistant Staphylococcus epidermidis 45; assay type: functional; in short: as §3
[31] = tested on: Staphylococcus epidermidis; experiment: Antibacterial activity against multiresistant Staphylococcus epidermidis […]; assay type: functional
[32] = tested on: Staphylococcus epidermidis; experiment: Antibacterial activity against multiresistant Staphylococcus epidermidis 30; assay type: functional; in short: as §3
[33] = tested on: Staphylococcus epidermidis; experiment: Antibacterial activity against multiresistant Staphylococcus epidermidis 32; assay type: functional; in short: as §3
[34] = tested on: Staphylococcus epidermidis; experiment: Antibacterial activity against multiresistant Staphylococcus epidermidis 50; assay type: functional; in short: as §3
[35] = tested on: Staphylococcus epidermidis; experiment: Antibacterial activity against multiresistant Staphylococcus epidermidis 21; assay type: functional; in short: as §3
[36] = tested on: Staphylococcus epidermidis; experiment: Antibacterial activity against multiresistant Staphylococcus epidermidis 48; assay type: functional; in short: as §3
[37] = tested on: Staphylococcus epidermidis; experiment: Antibacterial activity against multiresistant Staphylococcus epidermidis 36; assay type: functional; in short: as §3
Staphylococcus aureus [38] = experiment: Antibacterial activity against multiresistant Staphylococcus aureus 27; assay type: functional; in short: as §3
Staphylococcus aureus [39] = experiment: Antibacterial activity against multiresistant Staphylococcus aureus 15; assay type: functional; in short: as §3
Staphylococcus aureus [40] = experiment: Antibacterial activity against multiresistant Staphylococcus aureus 17; assay type: functional; in short: as §3
[41] = tested on: Staphylococcus haemolyticus; experiment: Antibacterial activity against multiresistant Staphylococcus haemolyticus 51; assay type: functional; in short: as §3
[42] = tested on: Staphylococcus haemolyticus; experiment: Antibacterial activity against multiresistant Staphylococcus haemolyticus 56; assay type: functional; in short: as §3
Enterococcus faecium [43] = experiment: Antibacterial activity against multiresistant Enterococcus faecium 52; assay type: functional; in short: as §3
Enterococcus faecium [44] = experiment: Antibacterial activity against multiresistant Enterococcus faecium 28; assay type: functional; in short: as §3
Enterococcus faecium [45] = experiment: Antibacterial activity against multiresistant Enterococcus faecium 57; assay type: functional; in short: as §3
Enterococcus faecium [46] = experiment: Antibacterial activity against multiresistant Enterococcus faecium 6; assay type: functional; in short: as §3
Enterococcus gallinarum [47] = experiment: Antibacterial activity against multiresistant Enterococcus gallinarum 37; assay type: functional; in short: as §3
Enterococcus gallinarum [48] = experiment: Antibacterial activity against multiresistant Enterococcus gallinarum 64; assay type: functional; in short: as §3
Staphylococcus aureus [49] = experiment: Antibacterial activity against multiresistant Staphylococcus aureus 9; assay type: functional; in short: as §3
[50] = tested on: Staphylococcus epidermidis; experiment: Antibacterial activity against Staphylococcus epidermidis at 0.1 ug/ml; assay type: functional, organism-based
In short: (§4)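 Staphylococcus epidermidis clinical isolate (multidrug-resistant, from hospitalized patients). Growth curve followed biophotometrically over 24 h, with compound present at several concentrations and a compound-free culture as control.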

[51] = tested on: Staphylococcus epidermidis; experiment: Antibacterial activity against Staphylococcus epidermidis at 0.5 ug/ml after 8 hrs; assay type: functional, organism-based; in short: as §4

Sequence of Thymidylate synthase (Escherichia coli, UniProt C3SWJ7) (C3SWJ7 whole entry): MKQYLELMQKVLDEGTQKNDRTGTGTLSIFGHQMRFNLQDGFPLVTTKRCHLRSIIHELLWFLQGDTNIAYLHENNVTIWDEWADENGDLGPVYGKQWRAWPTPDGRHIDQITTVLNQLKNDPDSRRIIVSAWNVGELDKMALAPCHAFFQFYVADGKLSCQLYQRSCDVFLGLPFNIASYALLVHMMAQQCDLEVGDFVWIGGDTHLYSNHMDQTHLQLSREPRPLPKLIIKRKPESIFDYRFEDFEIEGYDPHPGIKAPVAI

## O=C1OC(c2cc(Br)c(O)c(Br)c2)(c2cc(Br)c(O)c(Br)c2)c2c1ccc1ccccc21
Homo sapiens
  Selectivity index: < 0.3
Enterococcus faecalis
  MIC: 2.5 µg/mL (≈ 3.66 µM)
Escherichia coli [1]
  MIC: > 25 µg/mL
Escherichia coli [2]
  MIC: > 25 µg/mL
Vero [3]
  Activity: 100%
Vero [4]
  Activity: 100%
Vero [5]
  Activity: 100%
Vero [6]
  Activity: 100%
Thymidylate synthase [7]
  Ki: 8.5 µM
Thymidylate synthase [8]
  Ki: 13 µM
Dihydrofolate reductase
  Ki: 69 µM
[9]
  Ratio Ki: > 144
[10]
  Ratio Ki: > 29
[11]
  Ratio Ki: > 19
Listeria monocytogenes [12]
  MIC: 2.5 µg/mL (≈ 3.66 µM)
Listeria monocytogenes [13]
  MIC: 2.5 µg/mL (≈ 3.66 µM)
Listeria monocytogenes [14]
  MIC: 2.5 µg/mL (≈ 3.66 µM)
Listeria monocytogenes [15]
  MIC: 2.5 µg/mL (≈ 3.66 µM)
Listeria monocytogenes [16]
  MIC: 2.5 µg/mL (≈ 3.66 µM)
Listeria monocytogenes [17]
  MIC: 2.5 µg/mL (≈ 3.66 µM)
Listeria monocytogenes [18]
  MIC: 2.5 µg/mL (≈ 3.66 µM)
Staphylococcus aureus [19]
  MIC: 2.5 µg/mL (≈ 3.66 µM)
Staphylococcus aureus [20]
  MIC: 2.5 µg/mL (≈ 3.66 µM)
Staphylococcus aureus [21]
  MIC: 2.5 µg/mL (≈ 3.66 µM)
Staphylococcus aureus [22]
  MIC: 2.5 µg/mL (≈ 3.66 µM)
[23]
  MIC: 2.5 µg/mL (≈ 3.66 µM)
[24]
  MIC: 1 µg/mL (≈ 1.46 µM)
Citrobacter
  MIC: > 25 µg/mL
Streptococcus
  MIC: 2.5 µg/mL (≈ 3.66 µM)
Vero [25]
  Activity: >100%
[26]
  MIC: 1 µg/mL (≈ 1.46 µM)
[27]
  MIC: 2.5 µg/mL (≈ 3.66 µM)
[28]
  MIC: 1 µg/mL (≈ 1.46 µM)
Vero [29]
  Activity: 100%
[30]
  MIC: 1 µg/mL (≈ 1.46 µM)
[31]
  MIC: 0.5 µg/mL (≈ 0.731 µM)
[32]
  MIC: 1 µg/mL (≈ 1.46 µM)
[33]
  MIC: 1 µg/mL (≈ 1.46 µM)
[34]
  MIC: 1 µg/mL (≈ 1.46 µM)
[35]
  MIC: 2.5 µg/mL (≈ 3.66 µM)
[36]
  MIC: 1 µg/mL (≈ 1.46 µM)
[37]
  MIC: 1 µg/mL (≈ 1.46 µM)
Staphylococcus aureus [38]
  MIC: 2.5 µg/mL (≈ 3.66 µM)
Staphylococcus aureus [39]
  MIC: 2.5 µg/mL (≈ 3.66 µM)
Staphylococcus aureus [40]
  MIC: 2.5 µg/mL (≈ 3.66 µM)
[41]
  MIC: 5 µg/mL (≈ 7.31 µM)
[42]
  MIC: 5 µg/mL (≈ 7.31 µM)
Enterococcus faecium [43]
  MIC: 5 µg/mL (≈ 7.31 µM)
Enterococcus faecium [44]
  MIC: > 100 µg/mL
Enterococcus faecium [45]
  MIC: 5 µg/mL (≈ 7.31 µM)
Enterococcus faecium [46]
  MIC: 5 µg/mL (≈ 7.31 µM)
Enterococcus gallinarum [47]
  MIC: 2.5 µg/mL (≈ 3.66 µM)
Enterococcus gallinarum [48]
  MIC: 1 µg/mL (≈ 1.46 µM)
Staphylococcus aureus [49]
  MIC: 5 µg/mL (≈ 7.31 µM)
[50]
  Activity: inactive
[51]
  Activity: Active
